Measurements as given in ChEMBL document CHEMBL4024708, “Recent synthetic and medicinal perspectives of dihydropyrimidinones: A review” (Eur J Med Chem, 2017).
In brackets after ≈: the same amount, converted by molar mass.

Columns and labels:
Rattus norvegicus = test: Anti-inflammatory activity in rat assessed as inhibition of carrageenan-induced hind paw edema at 10 mg/kg, po pretreated for 1 hr followed by carrageenan challenge measured after 3 hrs by plethysmometer relative to control; format: functional
Procedure, shortened: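 Albino rats; carrageenan-induced paw edema test after Winter et al., with diclofenac sodium as reference standard. Percentage reduction in inflammation recorded 3 h after carrageenan, relative to carrageenan-only animals.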

[1] = Antioxidant activity assessed as DPPH free radical scavenging activity at 12.5 ppm after 30 mins in dark by spectrophotometric method relative to control; format: functional
Procedure, shortened: (§1)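 DPPH (1,1-diphenyl-2-picrylhydrazyl) radical scavenging assay. The change in absorbance was read at 517 nm on a spectrophotometer. Activity is given as percent inhibition of the DPPH radical, calculated as (absorbance of control − absorbance of sample)/absorbance of control × 100.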

Klebsiella pneumoniae = test: Antibacterial activity against Klebsiella pneumoniae MTCC 7028 by spectrophotometric method; format: functional
Procedure, shortened: (§2)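 Serial broth dilution, 200 to 15.625 μg/mL, in nutrient broth, sonicated 10 min. Inoculum gave a starting density of 10^3–10^4 CFU/mL. Flasks were shaken at 200 rpm and 37 °C, and growth followed by the rise in absorbance at 600 nm. MIC is the lowest concentration inhibiting the organism. Controls: compound without inoculum, and inoculum without compound.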

Escherichia coli = test: Antibacterial activity against Escherichia coli MTCC 443 by spectrophotometric method; format: functional; procedure, shortened: as §2
Pseudomonas aeruginosa = test: Antibacterial activity against Pseudomonas aeruginosa MTCC 2581 by spectrophotometric method; format: functional; procedure, shortened: as §2
[2] = Antioxidant activity assessed as DPPH free radical scavenging activity at 100 ppm after 30 mins in dark by spectrophotometric method relative to control; format: functional; procedure, shortened: as §1
[3] = Antioxidant activity assessed as cupric ion reducing activity by measuring increase in absorbance at 100 ppm by CUPRAC assay; format: functional
Procedure, shortened: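 CUPRAC assay. Sample solution was mixed with distilled water, at a pH close to 7. Reduction of Cu(II) to Cu(I) was followed as the increase in absorbance at 450 nm of the reaction mixture.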

Mus musculus [4] = test: Anticonvulsant activity in ip dosed maximal electroshock induced seizure mouse model assessed as suppression of hind limb tonic extension measured at 0.5 hrs post dose; format: functional; conditions: read-out: MED
Procedure, shortened: (§3)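 Albino mice given the compound ip, suspended in 0.5% methyl cellulose–water, at 30, 100 and 300 mg/kg. Maximal electroshock by corneal electrodes: 50 mA, 60 Hz, 0.2 s. Abolition of hind limb tonic extension scored as protection. Value is the minimum dose active in half or more of the mice.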

Mus musculus [5] = test: Anticonvulsant activity in ip dosed maximal electroshock induced seizure mouse model assessed as suppression of hind limb tonic extension measured at 4 hrs post dose; format: functional; conditions: read-out: MED; procedure, shortened: as §3
[6] = biological target: T1, Alpha-1A adrenergic receptor (Homo sapiens, UniProt P35348); test: Displacement of [125I]L-762,459 from recombinant human alpha1a adrenergic receptor expressed in mammalian cells measured after 1 hr; format: cell-based
T1 sequence (P35348 whole entry): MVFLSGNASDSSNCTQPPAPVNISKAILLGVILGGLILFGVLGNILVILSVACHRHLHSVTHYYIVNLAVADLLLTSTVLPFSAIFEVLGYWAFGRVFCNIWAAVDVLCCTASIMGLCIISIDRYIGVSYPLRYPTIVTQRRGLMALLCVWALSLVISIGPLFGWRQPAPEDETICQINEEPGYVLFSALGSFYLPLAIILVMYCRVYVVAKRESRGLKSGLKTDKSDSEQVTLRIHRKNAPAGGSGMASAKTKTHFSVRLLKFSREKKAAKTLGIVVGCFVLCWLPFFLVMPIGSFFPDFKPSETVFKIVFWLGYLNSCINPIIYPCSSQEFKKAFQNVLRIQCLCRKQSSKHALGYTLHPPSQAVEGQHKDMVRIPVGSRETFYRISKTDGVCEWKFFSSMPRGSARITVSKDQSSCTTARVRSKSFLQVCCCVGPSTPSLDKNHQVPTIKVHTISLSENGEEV

Staphylococcus aureus = test: Antibacterial activity against Staphylococcus aureus MTCC 3160 by spectrophotometric method; format: functional; procedure, shortened: as §2
[7] = Antioxidant activity assessed as cupric ion reducing activity by measuring increase in absorbance at 12.5 ppm by CUPRAC assay; format: functional
Procedure, shortened: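 CUPRAC: reduction of Cu(II) to Cu(I) followed by the increase in absorbance at 450 nm. Sample and distilled water were made up to 4 mL total, near pH 7. Compounds were tested at 12.5–100 ppm, with gallic acid and quercetin as standards.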

Q: For `O=C(O)CC1=C(c2ccccc2)N=C(S)NC1c1cccs1` (stereo not given), which inhibition in vivo at 10 mg/kg (Rattus norvegicus) is on record?
A: 21%

Q: For `O=C(O)CC1=C(c2ccc(Cl)cc2)NC(=S)NC1c1cccs1` (stereo not given), which inhibition in vivo at 10 mg/kg (Rattus norvegicus) is on record?
A: 16%

Q: Which inhibition in vivo at 10 mg/kg (Rattus norvegicus) does the source give for `Cc1ccc(C2=C(CC(=O)O)C(c3ccccc3)NC(S)=N2)cc1` (stereo not given) here?
A: 28%

Q: For `CCC(=O)C1=C(C)NC(=O)NC1c1cc(Cl)cc(Cl)c1` (stereo not given), which Activity [1] is on record?
A: 17.3%

Q: What about the MIC (Klebsiella pneumoniae) of the same compound?
A: 31.2 to 62.5 µg/mL (≈ 99.8 to 200 µM)

Q: What about the MIC (Escherichia coli) of the same compound?
A: 15.6 to 31.2 µg/mL (≈ 49.8 to 99.6 µM)

Q: And the MIC (Pseudomonas aeruginosa)?
A: 15.6 to 31.2 µg/mL (≈ 49.8 to 99.6 µM)

Q: Which Activity [2] does the source give for `O=c1c(O)c(-c2ccc(O)c(O)c2)oc2cc(O)cc(O)c12` here?
A: 82.3%

Q: And the absorbance [3]?
A: 1.2

Q: And the Activity [1]?
A: 55.3%

Q: What does the source list for `CN(C)c1ccc(C2C=C(n3cc(-c4ccccc4)nc3-c3ccccc3)N=C(S)N2)cc1` (stereo not given)?
A: minimal effective dose (Mus musculus [4]): 100 mg/kg; minimal effective dose (Mus musculus [5]): 300 mg/kg

Q: Which minimal effective dose (Mus musculus [4]) does the source give for `SC1=NC(n2nc(-c3ccccc3)nc2-c2ccccc2)=CC(c2ccc(Br)cc2)N1` (stereo not given) here?
A: 100 mg/kg

Q: What about the minimal effective dose (Mus musculus [5]) of the same compound?
A: 300 mg/kg

Q: For `O=C(O)CC1=C(c2ccc(Cl)cc2)N=C(S)NC1c1ccc(Cl)cc1` (stereo not given), which inhibition in vivo at 10 mg/kg (Rattus norvegicus) is on record?
A: 25%

Q: Which inhibition in vivo at 10 mg/kg (Rattus norvegicus) does the source give for `COc1ccc(C2NC(S)=NC(c3ccccc3)=C2CC(=O)O)cc1` (stereo not given) here?
A: 32%

Q: With `O=C(O)c1cc(O)c(O)c(O)c1` as the compound, how does the Activity [2] read?
A: 92.4%

Q: What about the absorbance [3] of the same compound?
A: 1.4

Q: And the Activity [1]?
A: 62.4%

Q: For `CC1=C(C(=O)NCCCN2CCC(c3ccc(F)c(F)c3)CC2)[C@@H](c2ccc(F)c(F)c2)NC(=O)N1C`, which Ki [6] is on record?
A: 180 to 390 pM

Q: Which MIC (Staphylococcus aureus) does the source give for `CCC(=O)C1=C(C)NC(=O)NC1c1ccc(OC)cc1` (stereo not given) here?
A: 250 µg/mL (≈ 911 µM)

Q: What about the absorbance [7] of the same compound?
A: 0.05

Q: What about the MIC (Klebsiella pneumoniae) of the same compound?
A: 31.2 to 62.5 µg/mL (≈ 114 to 228 µM)

Q: What about the MIC (Pseudomonas aeruginosa; read-out: MIC) of the same compound?
A: 250 µg/mL (≈ 911 µM)

Q: With `O=C1NC(=O)C(c2ccccc2)(c2ccccc2)N1` [PHENYTOIN] as the compound, how does the minimal effective dose (Mus musculus [4]) read?
A: 30 mg/kg

Q: What about the minimal effective dose (Mus musculus [5]) of the same compound?
A: 30 mg/kg

Q: For `CCC(=O)C1=C(C)NC(=O)NC1c1ccc(Cl)cc1` (stereo not given), which MIC (Staphylococcus aureus) is on record?
A: 62.5 to 125 µg/mL (≈ 224 to 448 µM)

Q: What about the MIC (Klebsiella pneumoniae) of the same compound?
A: 31.2 to 62.5 µg/mL (≈ 112 to 224 µM)

Q: And the MIC (Escherichia coli)?
A: 15.6 to 31.2 µg/mL (≈ 56 to 112 µM)

Q: And the MIC (Pseudomonas aeruginosa)?
A: 15.6 to 31.2 µg/mL (≈ 56 to 112 µM)

Q: For `COCC1=C(C(=O)NCCCN2CCC(C#N)(c3ccc(F)cc3)CC2)[C@@H](c2ccc(F)cc2)NCN1`, which Ki [6] is on record?
A: 170 pM

Q: Which MIC (Staphylococcus aureus) does the source give for `CC(=O)C1=C(C)NC(=O)NC1c1ccccc1` (stereo not given) here?
A: 62.5 to 125 µg/mL (≈ 271 to 543 µM)

Q: And the Activity [2]?
A: 64.4%

Q: What about the absorbance [3] of the same compound?
A: 0.87

Q: What about the MIC (Escherichia coli) of the same compound?
A: 15.6 to 31.2 µg/mL (≈ 67.7 to 135 µM)

Q: What about the MIC (Pseudomonas aeruginosa; read-out: MIC) of the same compound?
A: 250 µg/mL (≈ 1090 µM)

Q: For `CCC(=O)C1=C(C)NC(=O)NC1c1ccccc1` (stereo not given), which MIC (Staphylococcus aureus) is on record?
A: 62.5 to 125 µg/mL (≈ 256 to 512 µM)

Q: What about the MIC (Pseudomonas aeruginosa) of the same compound?
A: 15.6 to 31.2 µg/mL (≈ 63.9 to 128 µM)

Q: Which results are given for `CCC(=O)C1=C(C)NC(=O)NC1c1ccc([N+](=O)[O-])cc1` (stereo not given)?
A: MIC (Staphylococcus aureus): 62.5 to 125 µg/mL (≈ 216 to 432 µM); MIC (Pseudomonas aeruginosa): 15.6 to 31.2 µg/mL (≈ 53.9 to 108 µM)

Q: For `O=C(O)CC1=C(c2ccc(Cl)cc2)N=C(S)NC1c1ccccc1` (stereo not given), which inhibition in vivo at 10 mg/kg (Rattus norvegicus) is on record?
A: 20%

Q: Which Ki [6] does the source give for `COCC1=C(C(=O)NCCCN2CCC(C#N)(c3ccc(C#N)cc3)CC2)[C@@H](c2ccc(F)c(F)c2)NC(=O)N1` here?
A: 160 pM

Q: For `CC1=C(C(=O)NCCCN2CCC(c3ccc(F)cc3)CC2)[C@@H](c2ccc(F)c(F)c2)N(C)C(=O)N1C`, which Ki [6] is on record?
A: 140 pM

Q: Which results are given for `Oc1ccc(C2C=C(n3nc(-c4ccccc4)nc3-c3ccccc3)N=C(S)N2)cc1` (stereo not given)?
A: minimal effective dose (Mus musculus [4]): 30 mg/kg; minimal effective dose (Mus musculus [5]): 300 mg/kg
